Assay outcomes (PubChem BioAssay)
APOBEC3A inh: blocks human APOBEC3A ssDNA deamination; recombinant A3A, FAM/TAMRA ssDNA deamination fluorescence; inhibition, % at 20 µM; hit rate 0.41% among 330,000;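 active = at least 40% inhibition at 20 µM here, with at most 30% in a related deaminase screen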
Target sequence (P31941 whole entry, looked up): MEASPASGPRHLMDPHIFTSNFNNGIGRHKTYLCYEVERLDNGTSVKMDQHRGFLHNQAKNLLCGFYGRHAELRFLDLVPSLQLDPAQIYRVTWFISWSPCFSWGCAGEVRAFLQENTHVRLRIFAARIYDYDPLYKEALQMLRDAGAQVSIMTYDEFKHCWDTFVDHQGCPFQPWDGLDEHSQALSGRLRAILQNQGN
CXCR6 block: CXCR6 (human) receptor inhibition | O00574 | CHO-K1 PathHunter CXCR6 beta-arrestin, luminescence | inhibition, % at 20 µM | hit rate 0.36% among 360,000 | AID 602244; in the data active = inhibition above about 34%, passing the limit was not always enough;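 also: antagonist mode with CXCL16 agonist at 10 nM final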
CCR6 antagonist: blocks CCL20-driven beta-arrestin recruitment at human CCR6. P51684. CHO-K1 CCR6 PathHunter beta-arrestin, luminescence, CCL20-stimulated. inhibition, % at 20 µM. hit rate 0.49% among 340,000;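 active = compounds whose inhibition of the agonist-driven luminescence signal at 20 µM reaches about 50%, limit read from the data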;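 also: cells stimulated with CCL20 at 14 nM final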
APJ ag: activates the human apelin receptor APJ; P35414; CHO-K1 APJ PathHunter beta-arrestin, luminescence; 0% DMSO wells, 100% apelin; activation, % at 20 µM; hit rate 0.11% among 330,000;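 active = activation more than six SD over the plate average, tested at 20 µM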
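Test system: CHO-K1 APJ beta-arrestin complementation cell line | Compound: Single test compound dose, 20 µM final, 1% DMSO | Incubation: Compound 90 min 25 °C, reagent 1 h | Measured by: beta-gal luminescence | Read-out basis: APJ–arrestin association signal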
A3G deaminase: blocks human APOBEC3G single-stranded DNA deamination; recombinant A3G, ssDNA deamination FAM/TAMRA fluorescence; inhibition, % at 20 µM; hit rate 0.28% among 330,000;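 active = inhibition of at least 40% at 20 µM, with no more than 30% in the related APOBEC3A deaminase screen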
Target sequence (Q9HC16 whole entry, looked up): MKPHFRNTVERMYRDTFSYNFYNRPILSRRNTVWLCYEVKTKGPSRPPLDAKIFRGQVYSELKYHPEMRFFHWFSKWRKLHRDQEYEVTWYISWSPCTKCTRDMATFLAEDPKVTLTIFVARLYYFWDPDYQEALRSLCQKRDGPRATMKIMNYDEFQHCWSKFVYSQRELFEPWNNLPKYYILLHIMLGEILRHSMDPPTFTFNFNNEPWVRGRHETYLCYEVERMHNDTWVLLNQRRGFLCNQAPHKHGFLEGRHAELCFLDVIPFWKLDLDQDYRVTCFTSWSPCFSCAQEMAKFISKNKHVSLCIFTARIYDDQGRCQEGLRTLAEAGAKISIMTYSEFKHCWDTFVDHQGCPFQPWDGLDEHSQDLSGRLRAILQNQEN
APJ antag: antagonists of human APJ apelin receptor; P35414; CHO-K1 APJ beta-arrestin complementation, luminescence; inhibition, % at 20 µM; hit rate 0.32% among 330,000; AID 2521;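 active = inhibition above about 40% at 20 µM, limit read from the data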;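 also: cells challenged with 10 nM apelin-13 agonist together with compound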
APJ antag conf: APJ receptor antagonism confirmation; shares compounds with APJ antag; APJ beta-arrestin recruitment, luminescence, antagonist mode; inhibition, % at 20 µM; hit rate 66% among 950; in the data active = inhibition above about 50%
Large screens that a line does not name were inactive (follow-up assays come after a bar, where shown). The list is not random: actives were taken first. Their share in the collection is about 1.4%.

O=C(C1CCCN(Cc2ccccc2[N+](=O)[O-])C1)N1CCCCC1 (stereo unspecified)	none
O=c1c2cc(Br)ccc2[nH]c(=S)n1Cc1ccccc1	none
CCc1ccc2c(c1)NC(=O)C2(C)Cc1ccccc1 (stereo unspecified)	none (no result: APOBEC3A inh, CCR6 antagonist, APJ ag, A3G deaminase, APJ antag)
CCN(CC)c1ccc(/C=C2\SC(=O)N(C(C)C)C2=O)o1	APJ antag 53 | APJ antag conf inactive
COc1cc(/C=C2\SC(c3ccc(C)cc3)=NC2=O)ccc1O	CXCR6 block 57, CCR6 antagonist 75, APJ antag 58 | APJ antag conf 102
O=C(O/N=C1\C(=O)N(c2ccccc2)c2ccccc21)C1CC1	none
O=C(COc1ccc(F)c(Cl)c1)N1CCN(c2ccccn2)CC1	none
CCCN(CC(=O)Nc1ccccc1OC)C(=O)c1cccc(S(=O)(=O)Nc2ccc(OC)cc2)c1	none
CCNC(=O)C1(C)CCN(C(=O)c2cccc(C#N)c2)C1 (stereo unspecified)	none (no result: APOBEC3A inh, CCR6 antagonist, APJ ag, A3G deaminase, APJ antag)
CCOC(=O)C1CCN(c2nc(C)nc3c2oc2ccccc23)CC1	APJ antag 45 | APJ antag conf inactive
COc1ccc(S(=O)(=O)NC(C)C(=O)Nc2ccc3c(c2)OCCO3)cc1OC (stereo unspecified)	APJ antag 47 | APJ antag conf inactive
COc1cc(/C=C2\SC(=S)N(NC(=O)c3ccc(O)cc3)C2=O)ccc1O	CXCR6 block 42, CCR6 antagonist 59, APJ antag 56 | APJ antag conf 92
O=C(CCCOc1ccccc1)N1CCN(S(=O)(=O)c2ccc(Cl)cc2)CC1	none
NC(=S)NNC(=S)Nc1ccccc1	APJ antag 41 | APJ antag conf 53
CN(C)c1ccc(C=NN2C(=O)CSC2=S)c(Cl)c1	none (no result: APOBEC3A inh, CCR6 antagonist, APJ ag, A3G deaminase, APJ antag)
Cc1ccc(S(=O)(=O)Nc2cccc3cccnc23)cc1	CXCR6 block 70, CCR6 antagonist 86, APJ antag 76 | APJ antag conf 96
COc1ccccc1-c1csc(C(C)(NC(C)=O)c2ccccc2)n1 (stereo unspecified)	none (no result: APOBEC3A inh, CCR6 antagonist, APJ ag, A3G deaminase, APJ antag)
CN(C)S(=O)(=O)NCC1CCCN(Cc2cc3ccccc3s2)C1 (stereo unspecified)	none (no result: APOBEC3A inh, APJ ag, A3G deaminase, APJ antag)
O=C(CCl)c1ccc2[nH]c(=O)oc2c1	APJ antag 83 | APJ antag conf inactive
CC(=O)Nc1ccc(NC(=O)C2(C)CC2(Cl)Cl)cc1 (stereo unspecified)	APJ antag 91 | APJ antag conf inactive
COc1ccccc1/C=C/C=N/n1c(-c2cc(C)[nH]n2)n[nH]c1=S	none
CC[N+](CC)(CC#Cc1ccccc1)CC(=O)c1ccc(Cl)cc1	CCR6 antagonist 69, APJ antag 77 | APJ antag conf inactive
O=C(NN1C(=O)/C(=C\c2ccc(O)c([N+](=O)[O-])c2)SC1=S)c1ccccc1Cl	CCR6 antagonist 60, APJ antag 55 | APJ antag conf 102
COc1cc(/C=C2\SC(=S)N(NC(=O)c3cccnc3)C2=O)ccc1O	APJ antag 42 | APJ antag conf 95
CCc1ccc2c(c1)C1(NN=C(c3cccc4ccccc34)S1)C(=O)N2 (stereo unspecified)	APJ antag 42 (no result: CCR6 antagonist) | APJ antag conf inactive
C=CCn1c(=O)/c(=C2/Sc3cc(OC)ccc3N2C)s/c1=C1\C(=O)N(CC)C(=S)N1C	APJ antag 50 (no result: CXCR6 block, CCR6 antagonist) | APJ antag conf 76
Cc1occc1C(=O)NNC(=O)COc1ccc(Br)cc1Br	none
Cc1ccc(CNc2nc(N)c([N+](=O)[O-])c(Nc3cccc(F)c3)n2)cc1	APJ antag 41 | APJ antag conf inactive
CC(C)(C)OC(=O)N1CCC[C@H]1c1nnc(SCC(=O)Nc2ccc(Br)cc2)o1	CXCR6 block 36, APJ antag 55 | APJ antag conf 72
Cc1cc(O)c2c(c1)C(=O)[C@@]13Oc4c5c(c(O)c6c(O)cc(C)cc46)C(=O)C[C@H](O)[C@H]5[C@@H]1[C@@H](O)CC(=O)C3=C2O	none (no result: APOBEC3A inh, APJ ag, A3G deaminase, APJ antag)
CCOC(CNC(=O)c1cccn2c(=O)c3cc(Cl)ccc3nc12)OCC	APJ antag 50 | APJ antag conf inactive
CCC1=NN(C(=O)c2ccc(Cl)cc2)C(O)(c2ccccc2)C1 (stereo unspecified)	APJ antag 41 | APJ antag conf inactive
COc1ccc(C(=O)CC(=O)C(=O)Nc2ccc(OC)c(Cl)c2)cc1	none
CCCCCC(=O)N1C[C@H](O)[C@@H](n2cc(-c3ccc(F)cc3)nn2)C[C@@H]1c1ccc(OC)cc1	none (no result: APOBEC3A inh, CCR6 antagonist, APJ ag, A3G deaminase, APJ antag)
CCC(=O)Nc1c(C#N)c2nc3ccccc3nc2n1C1CCCCC1	none
Cc1ccc(NS(=O)(=O)c2ccc(C)c(C(=O)N3CCOCC3)c2)cc1	none
COc1ccccc1C(=O)Nc1cc(Cl)ccc1O	none
COc1cc(/C=C/c2sc3ccccc3[n+]2CCCS(=O)(=O)[O-])ccc1O	CXCR6 block 51, CCR6 antagonist 55, APJ antag 51 | APJ antag conf 100
CON=C1C=C(C)C(=O)C(C)=C1C	none (no result: APOBEC3A inh, APJ ag, A3G deaminase, APJ antag)
O=C(NNc1ncc(C(F)(F)F)cc1Cl)c1c(Cl)cccc1Cl	none | APJ antag conf 65
Cc1cc(=O)[nH]c(N=N/C(=N/Nc2ccc(O)cc2)c2ccccc2)n1	CCR6 antagonist 56, APJ antag 59 | APJ antag conf 89
COc1cccc2sc(Nc3nc(-c4ccccn4)cs3)nc12	APJ antag 52 (no result: CCR6 antagonist) | APJ antag conf inactive
O=C(O)Cn1cc(F)c(=O)[nH]c1=O	none
Cc1ccc(C(C[N+](=O)[O-])Sc2ccc(N)cc2)cc1 (stereo unspecified)	CXCR6 block 53, CCR6 antagonist 52, APJ antag 46 | APJ antag conf 74
CN(CCOc1ccccc1)CC(=O)Nc1cccc(C#N)c1	none
Cn1cnc(S(=O)(=O)N2CCCCC2c2cc(C(=O)Nc3cccc(C#N)c3)no2)c1 (stereo unspecified)	none (no result: APOBEC3A inh, CCR6 antagonist, APJ ag, A3G deaminase, APJ antag)
Cc1cc(C)c2nc3sc(C(=O)N4CCOCC4)c(N)c3cc2c1	APJ antag 44 | APJ antag conf inactive
COc1cc(NS(=O)(=O)c2ccc(C)cc2)c2ncccc2c1	APJ antag 72 | APJ antag conf 63
Cc1ccc2c(c1)[C@@H]1[C@H](CO2)[C@H](c2ccccc2)[C@@]2(C)C(=O)N[C@H](C)C(=O)N12	none
CN(CC(=O)Nc1cccnc1)S(=O)(=O)c1ccc(Br)cc1	none
COc1ccc(C2(SCC(N)C(=O)O)c3ccccc3-c3ccccc32)cc1 (stereo unspecified)	none (no result: APOBEC3A inh, APJ ag, A3G deaminase, APJ antag)
N#C/C(=N\Nc1ccc(S(=O)(=O)N2CCCCCC2)cc1)C(N)=S	APJ antag 48 | APJ antag conf 64
O=C(OCC(=O)N1CCCCCC1)c1ccccc1Br	none
